Laboratory results as given in ChEMBL document CHEMBL3804770 (J Med Chem, 2016).
Active and inactive are the calls of the source. The rule behind the calls is not given here.

Experiments:
[1] = nOctanol-phosphate buffer partition coefficient, log D of the compound at pH 7.4 incubated for 3 hrs in dark condition by fluorimeter; type: physicochemical; settings: octanol/water, pH 7.4, 3 h
[2] = Drug degradation […] at 10 uM after 24 hrs by HPLC analysis under dark conditions; type: physicochemical; settings: read-out: Drug degradation
How it was run: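 10 μM solution in complete cell culture medium, made from DMSO stock, kept at 37 °C in the dark. Aliquots taken at 0, 2, 24, 48, 96 and 168 h, extracted with dichloromethane, reconstituted in 5% DMSO in ACN. Analysed by isocratic HPLC (90% ACN/10% 10 mM ammonium acetate, 0.5 mL/min); remaining percentage versus t = 0, three experiments.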

Tubulin (Sus scrofa) [3] = molecular target: T1, Tubulin (Sus scrofa) (UniProt P02554+P02550); test: Induction of porcine brain tubulin polymerization at 3 uM after 40 mins by fluorescence analysis in presence of GTP
T1 sequence (P02550 whole entry, looked up): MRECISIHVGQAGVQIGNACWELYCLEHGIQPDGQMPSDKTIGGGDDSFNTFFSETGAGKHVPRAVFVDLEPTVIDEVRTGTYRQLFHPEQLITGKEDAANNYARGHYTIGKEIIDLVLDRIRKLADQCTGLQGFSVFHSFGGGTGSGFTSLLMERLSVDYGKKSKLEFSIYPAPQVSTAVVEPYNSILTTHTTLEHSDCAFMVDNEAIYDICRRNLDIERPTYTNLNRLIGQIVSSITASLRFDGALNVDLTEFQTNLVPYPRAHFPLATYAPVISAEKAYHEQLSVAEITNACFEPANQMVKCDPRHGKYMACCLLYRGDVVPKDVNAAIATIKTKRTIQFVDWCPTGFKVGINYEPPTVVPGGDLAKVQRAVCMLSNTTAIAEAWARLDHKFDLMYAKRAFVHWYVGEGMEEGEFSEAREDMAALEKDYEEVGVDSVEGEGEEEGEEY
T1 sequence (P02554 whole entry, looked up): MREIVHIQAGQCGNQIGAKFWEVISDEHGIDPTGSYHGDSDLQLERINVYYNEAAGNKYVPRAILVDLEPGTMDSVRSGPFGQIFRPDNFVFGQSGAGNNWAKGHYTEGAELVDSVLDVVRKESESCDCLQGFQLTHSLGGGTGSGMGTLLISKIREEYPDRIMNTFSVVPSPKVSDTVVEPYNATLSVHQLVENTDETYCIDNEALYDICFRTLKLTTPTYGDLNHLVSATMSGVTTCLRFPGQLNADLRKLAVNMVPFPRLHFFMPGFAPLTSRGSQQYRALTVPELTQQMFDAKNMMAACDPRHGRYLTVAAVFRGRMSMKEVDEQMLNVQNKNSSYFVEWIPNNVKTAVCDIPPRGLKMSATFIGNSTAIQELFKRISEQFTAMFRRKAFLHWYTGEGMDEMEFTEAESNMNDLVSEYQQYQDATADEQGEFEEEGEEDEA
How it was run: (§1)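 Fluorescence-based tubulin polymerization kit. Compound in DMSO diluted with water, then combined with tubulin and GTP in buffer at 37 °C. Fluorescence (excitation 360 nm, emission 450 nm) read every 2 min for 1 h.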

Tubulin (Sus scrofa) [4] = molecular target: T1, Tubulin (Sus scrofa); test: Induction of porcine brain tubulin polymerization at 30 uM measured every 2 mins for 1 hr by fluorescence analysis in presence of GTP; how it was run: as §1
Tubulin (Sus scrofa) [5] = molecular target: T1, Tubulin (Sus scrofa); test: Induction of porcine brain tubulin polymerization at 1.5 uM irradiated with 5.6 mW/cm2 of far-red light for 30 mins measured every 2 mins for 1 hr by fluorescence analysis
[6] = Drug uptake in cytosol of human SKOV3 cells at 0.5 uM after 23 hrs by tubulin tracker green fluorescent dye based confocal microscopy; type: ADME, cell-based, SK-OV-3
How it was run: (§2)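 SKOV-3 cells grown in α-MEM with 10% bovine growth serum, 2 mM L-glutamine, penicillin/streptomycin and fungizone were seeded on coverslips, cultured 24 h, then exposed to prodrug at 500 nM for 24 h under minimal light. Tubulin tracker green, 1 µM final in HBSS, added 45-60 min at 37 °C, then washed. Confocal imaging: tracker excitation 488 nm/emission 500-550 nm, prodrug excitation 633 nm/emission 650-800 nm, three random fields per treatment.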

[7] = Drug uptake in nucleus of human SKOV3 cells at 0.5 uM after 23 hrs by tubulin tracker green fluorescent dye based confocal microscopy; type: ADME, cell-based; settings: sk-ov-3, 23 h; how it was run: as §2
[8] = Retention time of the compound at 10 uM by HPLC analysis; type: physicochemical
How it was run: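 Complete medium containing 10 µM compound held at 37 °C in the dark. Samples were extracted into dichloromethane, dried, and taken up in 5% DMSO in ACN. Isocratic HPLC with 90% ACN/10% 10 mM ammonium acetate at 0.5 mL/min; detection by diode array at 675 nm.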

[9] = Dark cytotoxicity against human SKOV3 cells assessed as cell viability after 72 hrs by MTT assay; type: cell-based; settings: SK-OV-3, 72 h
How it was run: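 SKOV-3 cells seeded at 5000/well, incubated 24 h, then treated from 2 mM DMSO stocks diluted in medium to final concentrations; kept in the dark 72 h. MTT ([…]) added, formazan dissolved in DMSO, absorbance 570 nm minus 650 nm background; viability as percentage of untreated wells.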

[10] = Photocytotoxicity against human SKOV3 cells assessed as cell viability incubated for 24 hrs under dark conditions followed by 5.6 mW/cm2 of laser illumination for 30 mins measured after 72 hrs by MTT assay; type: functional, cell-based; settings: SK-OV-3
How it was run: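 SKOV-3 cells (5000/well) dosed from 2 mM DMSO stocks diluted in medium; after 24 h dark incubation, plates illuminated uncovered on orbital shaker with 690 nm diode laser, 5.6 mW/cm² for 30 min (10 J/cm²). Incubated a further 72 h, then MTT read at 570 nm with 650 nm background; viability as percentage of untreated controls.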

[11] = Ratio of compound IC50 to PTX IC50 for dark cytotoxicity against human SKOV3 cells; type: cell-based, SK-OV-3; settings: read-out: Ratio IC50
[12] = Photocytotoxicity against human SKOV3 cells assessed as cell viability incubated for 24 hrs under dark conditions followed by 5.6 mW/cm2 of laser illumination for 30 mins measured 72 hrs post drug wash out by MTT assay; type: functional, cell-based; settings: SK-OV-3
How it was run: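 SKOV-3 cells (5000/well) held 24 h in the dark with drug, illuminated at 690 nm, 5.6 mW/cm², 30 min (10 J/cm²). Medium then replaced with fresh medium to remove released material, followed by 72 h incubation and MTT readout (570 nm, 650 nm background), viability relative to untreated wells.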

[13] = Ratio of photocytotoxic IC50 for human SKOV3 cells measured after drug wash out to photocytotoxic IC50 for human SKOV3 cells measured before drug wash out; type: functional, SK-OV-3
[14] = Drug degradation in complete medium at 10 uM after 96 hrs by HPLC analysis under dark conditions
[15] = Retention time of the compound in DMSO treated with (Pc-(L-PTX)2) by mass spectroscopy/HPLC analysis; type: physicochemical

| Retention_time [15] [min] | Structure (SMILES) | logD [1] | degraded at 24 h, 10 µM [2] [%] | Activity (Tubulin (Sus scrofa) [3]) | Activity (Tubulin (Sus scrofa) [4]) | Activity (Tubulin (Sus scrofa) [5]) | Drug uptake [6] | Drug uptake [7] | Retention_time [8] [min] | IC50 [9] [nM] | IC50 [10] [nM] | selectivity ratio [11] | IC50 [12] [nM] | Ratio IC50 [13] | degraded at 96 h, 10 µM [14] [%] |
| --- | --- | --- | --- | --- | --- | --- | --- | --- | --- | --- | --- | --- | --- | --- | --- |
| – | CC(=O)O[C@H]1C(=O)[C@@]2(C)[C@H](O)C[C@@H]3OC[C@]3(OC(C)=O)[C@@H]2[C@@H](OC(=O)c2ccccc2)[C@]2(O)C[C@@H](OC(=O)[C@@H](OC(=O)CCC(=O)N3CCN(CCO[Si]4(OCCN5CCN(C(=O)CCC(=O)O[C@@H](C(=O)O[C@@H]6C[C@@]7(O)[C@H](OC(=O)c8ccccc8)[C@H]8[C@@]9(OC(C)=O)CO[C@H]9C[C@@H](O)[C@]8(C)C(=O)[C@H](OC(C)=O)C(=C6C)C7(C)C)[C@H](NC(=O)c6ccccc6)c6ccccc6)CC5)n5c6c7ccccc7c5/N=C5N=C(/N=c7/c8ccccc8/c(n74)=N/C4=NC(=N\6)/c6ccccc64)c4ccccc4\5)CC3)[C@H](NC(=O)c3ccccc3)c3ccccc3)C(C)=C1C2(C)C (some centres undefined) | > 3.1 | 4 | inactive | inactive | inactive | Active | Not Active | 21 | 1280 | 24 | 270 | 53 | 2 | 14 |
| 11 | CC(=O)O[C@H]1C(=O)[C@@]2(C)[C@H]([C@H](OC(=O)c3ccccc3)[C@]3(O)C[C@H](OC(=O)[C@H](O)[C@@H](NC(=O)c4ccccc4)c4ccccc4)C(C)=C1C3(C)C)[C@]1(OC(C)=O)CO[C@@H]1C[C@@H]2O [PACLITAXEL] | – | – | – | – | – | – | – | – | 4.7 | – | – | – | – | – |
| – | CC(=O)O[C@H]1C(=O)[C@@]2(C)[C@H]([C@H](OC(=O)c3ccccc3)[C@]3(O)C[C@H](OC(=O)[C@H](OC(=O)/C=C/N4CCN(CCO[Si]5(OCCN6CCN(/C=C/C(=O)O[C@@H](C(=O)O[C@H]7C[C@@]8(O)[C@@H](OC(=O)c9ccccc9)[C@@H]9[C@]%10(OC(C)=O)CO[C@@H]%10C[C@H](O)[C@@]9(C)C(=O)[C@H](OC(C)=O)C(=C7C)C8(C)C)[C@@H](NC(=O)c7ccccc7)c7ccccc7)CC6)n6c7c8ccccc8c6/N=C6N=C(/N=c8/c9ccccc9/c(n85)=N/C5=NC(=N\7)/c7ccccc75)c5ccccc5\6)CC4)[C@@H](NC(=O)c4ccccc4)c4ccccc4)C(C)=C1C3(C)C)[C@]1(OC(C)=O)CO[C@@H]1C[C@@H]2O | > 3.1 | – | inactive | inactive | Active | Active | Not Active | 32 | 910 | 3.9 | 190 | 89 | 23 | < 7 |
